Measured values from different studies.
Cell line: HCT-116
Observed: cell growth or viability

Compound	assay	setting	IC50
CC1=C(O)C(=O)C=C2C1=CC=C1[C@@]2(C)CC[C@@]2(C)[C@@H]3C[C@](C)(C(=O)OCCCCCCCCO)CC[C@]3(C)CC[C@]12C	MTT	48 h	0.58 µM
COc1ccnc(COc2ccc(NC(=O)Nc3ccc(Cl)c(C(F)(F)F)c3)cc2)c1OC	MTT	72 h	18.1 µM
CC[C@]1(O)C[C@H]2CN(CCc3c([nH]c4ccccc34)[C@@](C(=O)OC)(c3cc4c(cc3OC)N(C=O)[C@H]3[C@@](O)(C(=O)OC)[C@H](OC(C)=O)[C@]5(CC)C=CCN6CC[C@]43[C@@H]65)C2)C1	fluorescence	72 h	0.0017 µM
COc1ccnc(COc2ccc(NC(=O)Nc3cc(F)cc(F)c3)cc2)c1OC	MTT	72 h	25.7 µM
Cc1ccc(O)c(/C=N/c2nc(Oc3ccccc3)nn2-c2ccc(C(=O)O)cc2)c1	MTT	–	74 µM
CC1(C)CC[C@]2(C)CC[C@]3(C)C(=CC[C@@H]4[C@@]5(C)CC[C@H](O)C(C)(C)[C@@H]5CC[C@]43C)[C@@H]2C1	WST-1	48 h	91.3 µM
COCCCOC(=O)[C@]1(C)CC[C@]2(C)CC[C@]3(C)C4=CC=C5C(=CC(=O)C(O)=C5C)[C@]4(C)CC[C@@]3(C)[C@@H]2C1	MTT	48 h	0.49 µM
CCn1c(-c2nnc(NC(=O)c3cc4c([nH]c5ccccc54)c(-c4ccc(C)cc4)n3)s2)cc2ccccc21	MTT	72 h	15.1 µM
CCN(CC)C(=S)NC(=O)c1ccc2ccccc2c1	–	48 h	5.07 µM
CSc1nc(/N=C/c2cc(Br)ccc2O)n(-c2ccc(C(=O)O)cc2)n1	MTT	–	59.4 µM
O=C(NC(=S)NCCCNC(=S)NC(=O)c1ccc2ccccc2c1)c1ccc2ccccc2c1	–	48 h	1.23 µM
COC(=O)c1cc2ccc(O)cc2oc1=O	MTT	36 h	> 20 µM
Cn1c(-c2nnc(NC(=O)c3cc4c([nH]c5ccccc54)c(-c4ccccc4)n3)s2)cc2ccccc21	MTT	72 h	10.3 µM
CC1CCC(OCn2c[n+](Cc3ccccc3)c3ccccc32)CC1 (stereo not shown)	MTT	72 h	21.9 µM
O=c1c(O)c(-c2ccc(O)c(O)c2)oc2cc(O)cc(O)c12	WST-1	48 h	9.1 µM
c1ccc(C[n+]2cn(COC3CCCCC3)c3ccccc32)cc1	MTT	72 h	44.2 µM
CC1=C(O)C(=O)C=C2C1=CC=C1[C@@]2(C)CC[C@@]2(C)[C@@H]3C[C@](C)(C(=O)OCCCCCCO)CC[C@]3(C)CC[C@]12C	MTT	48 h	0.53 µM
COc1ccc(O)c(/C=N/c2nc(Oc3ccccc3)nn2-c2ccc(C(=O)O)cc2)c1	MTT	–	58.5 µM
CC(=O)Oc1ccc2oc(=O)cc(CSC(C)=O)c2c1	MTT	36 h	> 20 µM
COc1cccc2c1C(=O)c1c(O)c3c(c(O)c1C2=O)C[C@@](O)(C(=O)CO)C[C@@H]3O[C@H]1C[C@H](N)[C@H](O)[C@H](C)O1	MTT	–	64 µM
Cc1cc(C)n(-c2nc(Nc3ccc(Br)cc3)nc(N3CCOCC3)n2)n1	MTT	72 h	0.5 µM
O=c1cc(CCl)c2c(O)cc(O)cc2o1	MTT	36 h	> 20 µM
Cc1c(OCC(F)(F)F)ccnc1COc1ccc(NC(=O)Nc2cc(F)cc(F)c2)cc1	MTT	72 h	52 µM

Compound	assay	setting	IC50
C=CC(=O)Nc1cccc(Nc2nc(Nc3ccc(OCCOC)cc3)ncc2F)c1	–	–	6.79 µM
CC(C)n1c(/C=C/C(O)CC(O)CC(=O)O)c(-c2ccc(F)cc2)c2ccccc21 (stereo not shown)	SRB	72 h	7.06 µg/mL
COc1cccc2c1C(=O)c1c(O)c3c(c(O)c1C2=O)C[C@@](O)(C(=O)CO)C[C@@H]3O[C@H]1C[C@H](N)[C@H](O)[C@H](C)O1	–	48 h	1.02 µM
COCCCOc1ccnc(COc2ccc(NC(=O)Nc3ccc(OC)cc3)cc2)c1C	MTT	72 h	12.7 µM
O=C(/N=C1\S/C(=C\c2ccc(Cl)cc2)C(=O)N1C1CCCCC1)c1ccc2ccccc2c1	–	48 h	9.28 µM
CCn1c(-c2nnc(NC(=O)c3cc4c([nH]c5ccccc54)c(-c4cc(OC)c(OC)c(OC)c4)n3)s2)cc2ccccc21	MTT	72 h	18.7 µM
COc1ccc(O)c(/C=N/c2nc(SC)nn2-c2ccc(C(=O)O)cc2)c1	MTT	–	55.3 µM
CC[C@H](C)C(=O)O[C@H]1C[C@@H](C)C=C2C=C[C@H](C)[C@H](CC[C@@H]3C[C@@H](O)CC(=O)O3)[C@H]21	SRB	72 h	6.79 µg/mL
Cc1c(OCC(F)(F)F)ccnc1COc1ccc(NC(=O)Nc2ccc(F)cc2)cc1	MTT	72 h	6.35 µM
O=c1cc(CCl)c2ccc(O)cc2o1	MTT	36 h	8.47 µM
Nc1nc(Oc2ccccc2)nn1-c1ccc(C(=O)O)cc1	MTT	–	61.2 µM
COCCCOc1ccnc(COc2ccc(NC(=O)Nc3ccc(F)cc3)cc2)c1C	MTT	72 h	6.44 µM
O=C(NC(=S)Nc1ccccc1)c1ccc2ccccc2c1	–	48 h	5.77 µM
CC1=C(O)C(=O)C=C2C1=CC=C1[C@@]2(C)CC[C@@]2(C)[C@@H]3C[C@](C)(C(=O)OCCO)CC[C@]3(C)CC[C@]12C	MTT	48 h	0.47 µM
COc1c(C)cnc(COc2ccc(NC(=O)Nc3ccc(F)cc3)cc2)c1C	MTT	72 h	12.7 µM
CCCCCCCCCCONC(N)=O	imaging	–	> 600 µM
COCCCOc1ccnc(COc2ccc(NC(=O)Nc3ccc(Cl)cc3)cc2)c1C	MTT	72 h	9.5 µM
NC(=O)NOCCCC[P+](c1ccccc1)(c1ccccc1)c1ccccc1	imaging	–	> 600 µM
COc1cc([C@@H]2c3cc4c(cc3[C@@H](O[C@@H]3O[C@@H]5CO[C@@H](C)O[C@H]5[C@H](O)[C@H]3O)[C@H]3COC(=O)[C@H]23)OCO4)cc(OC)c1O	MTS	24 h	29.6 µM
O=C(Nc1nnc(-c2cc3ccccc3[nH]2)s1)c1cc2c([nH]c3ccccc32)c(-c2ccc(Cl)cc2)n1	MTT	72 h	5.98 µM
COc1cc(OC)c(/C=C/S(=O)(=O)Nc2ccc(OC)c(N)c2)c(OC)c1	trypan blue	96 h	0.004 µM
CCNC(=S)NC(=O)c1ccc2ccccc2c1	–	48 h	4.14 µM
COc1cccc2c1C(=O)c1c(O)c3c(c(O)c1C2=O)C[C@@](O)(C(=O)CO)C[C@@H]3O[C@H]1C[C@H](N)[C@H](O)[C@H](C)O1	SRB	–	57.8 µM
